What was measured:
σ1 receptor [1] = target: σ1 receptor (Cavia porcellus, UniProt Q60492); assay: Competition binding assay at σ1 receptors with [3H]; design: species or system guinea pig
[2] = Compound stability in stock buffer for in vitro binding assays; format: physicochemical; settings: for Purity by HPLC after 25 days in stock buffer: 10^-3 M in water with 1% EtOH and 0.1% or 2.5% AcOH; for State after 25 days in stock buffer: stock buffer 2.5% AcOH, 1% EtOH in water
In short: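 Those prepared as HCl or oxalate salts were held instead in 0.1% AcOH with 1% EtOH. After 25 days in stock buffer, purity of each compound was analysed by analytical HPLC.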

σ2 receptor [3] = target: T1, σ2 receptor (Cavia porcellus, UniProt H0V073); assay: Competition binding assay at σ2 receptors with [3H]DTG / 500 nM; design: species or system guinea pig
T1 sequence (H0V073 1-176): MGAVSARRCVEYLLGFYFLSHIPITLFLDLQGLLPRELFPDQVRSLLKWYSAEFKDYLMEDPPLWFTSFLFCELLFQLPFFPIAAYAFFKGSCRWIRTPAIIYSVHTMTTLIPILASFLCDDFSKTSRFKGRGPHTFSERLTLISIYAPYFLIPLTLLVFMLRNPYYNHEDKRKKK

σ2 receptor [4] = settings: cited from earlier work
σ1 receptor [5] = settings: cited from earlier work

σ1 receptor (Cavia porcellus, UniProt Q60492), sequence (Q60492 whole entry): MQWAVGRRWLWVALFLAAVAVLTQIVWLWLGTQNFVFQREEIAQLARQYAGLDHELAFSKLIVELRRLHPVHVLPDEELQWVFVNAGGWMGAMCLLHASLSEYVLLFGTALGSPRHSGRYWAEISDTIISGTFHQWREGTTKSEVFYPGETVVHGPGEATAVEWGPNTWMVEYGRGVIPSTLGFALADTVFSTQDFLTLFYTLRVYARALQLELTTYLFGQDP

## COc1cc2c(cc1OC)CCN(CCCCNC(=O)c1cc(Br)cc(OC)c1OC)CC2 [Compound 4, 5-bromo-N-(4-(7,8-dimethoxy-4,5-dihydro-1H-benzo[d]azepin-3(2H)-yl)butyl)-2,3-dimethoxybenzamide]
σ1 receptor [1]; compared to 6 (7R-2) and 7 (7R-1)
  Poorest σ1 affinity by a factor compared to 6 and 7: 2
[2]
  Purity by HPLC after 25 days in stock buffer: exceeded 95%

## COc1cc2c(cc1OC)CN(CCCCNC(=O)c1cc(Br)cc(OC)c1OC)C2 [Compound 3, 5-bromo-N-(4-(5,6-dimethoxyisoindolin-2-yl)butyl)-2,3-dimethoxybenzamide]
σ1 receptor [1]; relative to 1
  Decrease in σ1 affinity relative to 1: approximately 50%
σ2 receptor [3]; relative to 1
  Improvement of σ2 affinity over that of 1: 70%
[2]
  Purity by HPLC after 25 days in stock buffer: exceeded 95%

## 5-bromo-N-(4-((3,4-dimethoxyphenethyl)(methyl)amino)butyl)-2,3-dimethoxybenzamide [Compound 9]
[2]
  Purity by HPLC after 25 days in stock buffer: exceeded 95%

## COc1cc2c(cc1OC)N(CCCCNC(=O)c1cc(Br)cc(OC)c1OC)CC2 [Compound 5, 5-bromo-N-(4-(5,6-dimethoxyindolin-1-yl)butyl)-2,3-dimethoxybenzamide]
σ1 receptor [1]; 3 (5R-2) vs. 5 (5R-1)
  Poorer σ1 affinity, 3 vs. 5: 3 times
[2]
  State after 25 days in stock buffer: totally decomposed

## COc1cc2c(cc1OC)CN(CCCCNC(=O)c1cc(Br)cc(OC)c1OC)CCC2 [Compound 6, 5-bromo-N-(4-(7,8-dimethoxy-4,5-dihydro-1H-benzo[c]azepin-2(3H)-yl)butyl)-2,3-dimethoxybenzamide]
[2]
  Purity by HPLC after 25 days in stock buffer: exceeded 95%

## COc1cc2c(cc1OC)CN(CCCCNC(=O)c1cc(Br)cc(OC)c1OC)CC2 [Compound 1]
σ2 receptor [4]; read-out: Ki (nM) σ2
  Ki: 8.2 nM

## 5-bromo-N-(4-(7,8-dimethoxy-2,3,4,5-tetrahydro-1H-benzo[b]azepin-1-yl)butyl)-2,3-dimethoxybenzamide [Compound 7]
σ1 receptor [1]; 7 (7R-1) vs. 6 (7R-2)
  Poorer σ1 affinity relative to 6: 20%
σ1 receptor [1]; read-out: Ki (nM) σ1, [3H](+)-PTZ, guinea pig brain membranes, mean ± SEM, n = 4
  Ki: 2560 ± 175 nM
σ2 receptor [3]; 7 (7R-1) vs. 6 (7R-2)
  Poorer σ2 affinity relative to 6: ~30 times
σ2 receptor [3]; ratio of Ki values
  Selectivity Ki σ1 / Ki σ2: 0.29
[2]
  Purity by HPLC after 25 days in stock buffer: exceeded 95%

## COc1ccc(CCNCCCCNC(=O)c2cc(Br)cc(OC)c2OC)cc1OC [Compound 2]
σ1 receptor [5]
  Change in σ1 affinity relative to 1: no change
σ2 receptor [4]; relative to 1
  Decrease in σ2 affinity relative to 1: 1700 fold

## COc1cc2c(cc1OC)N(CCCCNC(=O)c1cc(Br)cc(OC)c1OC)CCC2 [Compound 8, 5-bromo-N-(4-(6,7-dimethoxy-3,4-dihydroquinolin-1(2H)-yl)butyl)-2,3-dimethoxybenzamide]
σ1 receptor [1]; relative to 1 (Mach Lead)
  σ1 affinity decreased by a factor, relative to 1: 5
σ2 receptor [3]; relative to 1 (Mach Lead)
  σ2 affinity relative to 1 (in words): totally ablated
[2]
  State after 25 days in stock buffer: totally decomposed
